Experiment [1] has as its target T1, human NPS receptor, 107I variant (human) (UniProt Q6W5P4).
T1 sequence: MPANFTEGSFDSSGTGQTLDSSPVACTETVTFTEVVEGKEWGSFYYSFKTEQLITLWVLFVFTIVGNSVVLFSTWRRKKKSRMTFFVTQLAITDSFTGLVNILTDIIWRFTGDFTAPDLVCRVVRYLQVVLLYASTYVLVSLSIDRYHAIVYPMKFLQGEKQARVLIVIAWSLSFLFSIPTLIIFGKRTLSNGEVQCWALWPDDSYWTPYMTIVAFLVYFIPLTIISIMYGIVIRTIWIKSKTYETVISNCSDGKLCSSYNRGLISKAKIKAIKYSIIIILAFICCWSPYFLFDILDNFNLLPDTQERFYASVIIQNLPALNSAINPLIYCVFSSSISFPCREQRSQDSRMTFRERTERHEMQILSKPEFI

In experiment [2] the test system is mice. As to the kind of experiment: Marble Burying. Format: in vivo, mouse.
Experiment [3] relates to mice. As to the kind of experiment: Locomotor stimulation. The conditions noted are these: RTI-118 50 mg/kg i.p.; compound 4 10 nmole ICV. Format: in vivo, mouse. The method in brief:
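Mice were habituated 1 h in a 40 × 40 cm infrared-beam open field in a novel room, during the light phase. Test compound in aCSF/0.1% BSA was given ICV into the lateral ventricle under brief isoflurane. Recording began after ≥5 min recovery. The antagonist was given 50 mg/kg i.p. in saline as pretreatment. Misplaced injections were excluded post-mortem. n = 7–11 per group; one-way ANOVA with Dunnett's test.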

In experiment [4] the target is T2, mNPSR (Mus musculus, UniProt Q8BZP8).
T2 sequence (Q8BZP8 1-371): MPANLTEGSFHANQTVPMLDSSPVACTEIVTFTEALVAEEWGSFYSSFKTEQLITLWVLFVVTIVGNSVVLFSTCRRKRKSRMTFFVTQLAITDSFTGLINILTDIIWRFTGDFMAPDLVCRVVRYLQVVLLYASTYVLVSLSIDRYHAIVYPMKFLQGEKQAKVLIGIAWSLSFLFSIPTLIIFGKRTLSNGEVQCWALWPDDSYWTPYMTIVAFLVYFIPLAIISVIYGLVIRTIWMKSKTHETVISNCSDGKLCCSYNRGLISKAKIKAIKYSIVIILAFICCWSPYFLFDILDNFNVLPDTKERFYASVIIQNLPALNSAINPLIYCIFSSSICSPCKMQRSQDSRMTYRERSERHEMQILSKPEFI
As to the kind of experiment: Ca+2 mobilization assay, HEK 293T mNPSR cells. Format: cell-based. The method in brief: (§1)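 FLIPR Calcium 5 dye diluted 1:40 in HBSS, 20 mM HEPES, 2.5 mM probenecid, pH 7.4, loaded 45 min at 37 °C. Cells were plated overnight without selection antibiotics: CHO-Gα16 hNPSR-107I/N at 25,000/well and HEK 293T mNPSR at 35,000/well. Cells were pretreated 15 min at 1% DMSO. Test compound or NPS was added during a 60 s read (ex 485/em 525). Peak RFU was fit to a three-parameter logistic curve to give EC50. Bias was taken as Log(max/EC50), calcium versus cAMP, relative to NPS.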

Experiment [5] has as its target T3, hNPSR-107I (Homo sapiens, UniProt Q6W5P4, N107I).
T3 sequence (Q6W5P4 1-371 N107I): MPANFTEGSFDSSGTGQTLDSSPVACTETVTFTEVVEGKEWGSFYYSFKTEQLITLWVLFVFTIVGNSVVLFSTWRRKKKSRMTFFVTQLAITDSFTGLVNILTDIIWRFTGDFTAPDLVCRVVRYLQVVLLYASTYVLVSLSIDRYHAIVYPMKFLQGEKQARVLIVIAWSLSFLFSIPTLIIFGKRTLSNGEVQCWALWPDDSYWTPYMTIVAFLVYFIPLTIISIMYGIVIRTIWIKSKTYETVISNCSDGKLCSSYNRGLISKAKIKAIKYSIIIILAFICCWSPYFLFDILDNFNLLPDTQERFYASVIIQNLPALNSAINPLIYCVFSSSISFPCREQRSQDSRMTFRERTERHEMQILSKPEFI
The conditions noted are these: ref Bernier et al., 2006; cited from earlier work.

Experiment [6] concerns the target T3, hNPSR-107I. As to the kind of experiment: Ca+2 mobilization assay, CHO-Gα16 hNPSR-107I cells. The class given is cell-based. The essentials:
as §1

In experiment [7] the test system is mice. The experiment is described as follows: Passive Avoidance. The class given is in vivo, mouse. The settings on record: ICV 20 minutes after training, tested 48 hours after training; compound 4 0.01-10 nmole, NPS 1 nmole; vs aCSF.
The target in experiment [8] is T3, hNPSR-107I. The experiment is described as follows: cAMP accumulation assay. The class given is cell-based. The method in brief:
(§2)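 Cells were harvested with versene and suspended in HBSS, 5 mM HEPES, 0.5 mM IBMX, 0.1% BSA, pH 7.4: hNPSR-107N at 8,000/well, hNPSR-107I at 4,000/well, mNPSR at 20,000/well. Agonist was incubated at room temperature for 30 min (human lines) or 1 h (mNPSR). LANCE Ultra TR-FRET detection ran 1 h in the dark. RFU was interpolated to fmol cAMP from a standard curve, and a three-parameter fit gave EC50.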
On the technique in general: Cyclic AMP is a second messenger, typically raised through Gs and lowered through Gi signalling.

For experiment [9], the target named is T4, hNPSR-107N (Homo sapiens, UniProt Q6W5P4).
T4 sequence (Q6W5P4 1-371): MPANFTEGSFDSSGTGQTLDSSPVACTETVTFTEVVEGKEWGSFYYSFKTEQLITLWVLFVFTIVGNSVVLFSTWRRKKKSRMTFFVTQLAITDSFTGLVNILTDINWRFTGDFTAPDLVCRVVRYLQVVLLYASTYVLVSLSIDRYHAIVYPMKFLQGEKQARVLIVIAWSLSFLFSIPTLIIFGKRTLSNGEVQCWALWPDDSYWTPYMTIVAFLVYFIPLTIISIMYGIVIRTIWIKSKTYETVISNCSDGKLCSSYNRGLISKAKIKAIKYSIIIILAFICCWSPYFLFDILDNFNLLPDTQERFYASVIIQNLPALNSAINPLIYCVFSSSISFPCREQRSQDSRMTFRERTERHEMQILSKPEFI
The experiment is described as follows: cAMP accumulation assay. The class given is cell-based. The essentials: as §2

Experiment [10] concerns the target T4, hNPSR-107N. As to the kind of experiment: Ca+2 mobilization assay, CHO-Gα16 hNPSR-107N cells. The class given is cell-based. The conditions noted are these: hNPSR 107N cell line. The method in brief:
as §1

The test system of experiment [11] is mice. As to the kind of experiment: Light-Dark Box. The class given is in vivo, mouse. The conditions noted are these: 1 nmole ICV, 5–10 minutes before test.
The target of experiment [12] is T2, mNPSR. The experiment is described as follows: cAMP accumulation assay. The class given is cell-based. The method in brief:
as §2

Setting [13] is: mNPSR cell line, fraction of maximal window for response.
The mark [14] stands for this setting: hNPSR 107I cell line, fraction of maximal window for response.

Entries after “also recorded” stand apart in the source; their conditions may differ. Where a SMILES comes first, the peptide text is derived from it. Where no end group is shown, it is not given here.

By EC50 is commonly meant the concentration that produces a half-maximal response.

As for 7. SerPheAOCAsn-NH2 (peptide), the EC50 of calcium mobilization, CHO-Gα16 hNPSR-107I cells in experiment [1] is 436 nM.

Turning to `O=C(NCCN1CCCCC1)N1CCN2C(=O)OC(c3ccccc3)(c3ccccc3)C2C1` (stereo not drawn) [RTI-118], the “block of compound 4 effect on marble burying by pretreatment” value in the experiment with mice [2] (RTI-118 20 mg/kg fifteen minutes before compound 4 0.5 nmole) is “effects of 4 can be blocked; also recorded: blocked by the pretreatment with RTI-118”. In addition, the “block of compound 4 induced locomotor effects by pretreatment” value with mice [3] was “induced locomotor effects can be blocked; also recorded: this effect is blocked by pretreatment”.

On to “SFRNGVGTGMKKTSFQRAKS [NPS, Neuropeptide S]”, for which the “BIAS (Bias Toward Calcium)” value was 1.00 on mNPSR [4] (mNPSR cell line, calcium versus cAMP pathway); 1.00 at hNPSR-107I [6] (hNPSR 107I cell line, calcium versus cAMP pathway); 1.00 on hNPSR-107N [10] (calcium versus cAMP pathway). The “Calcium Mobilization Max” value on mNPSR [4] (setting [13]) is reported as 1; at hNPSR-107I [6] (setting [14]), 0.96; at hNPSR-107N [10] (fraction of maximal window for response) it was 0.97. The “selectivity for the hNPSR-107I over the hNPSR-107N (calcium mobilization EC50)” value at hNPSR-107I [5] is recorded as 5 fold. In addition, the “latency to enter the dark compartment” value with mice [7] is recorded as “appear to have the same maximal effects; also recorded: significantly increased the latency time”. The “cAMP Accumulation Max” value on hNPSR-107I [8] (setting [14]) is given as 1; at hNPSR-107N [9] (hNPSR 107N cell line, fraction of maximal window for response), 0.97; on mNPSR [12] (setting [13]) it was 0.82. The “number of marbles buried” value in the experiment with mice [2] (1 nmole ICV, twenty minutes before test, vs aCSF (Figure 5A)) is “NPS and 4 produce similar effects; also recorded: significantly decreased the number of marbles buried”. The “number of entries into the light-side” value with mice [11] is reported as “Neither NPS nor 4 significantly increased the number of entries into the light-side; also recorded: significantly more entries than compound 4 treated animals”. Further, the “time spent on the light side” value in the experiment with mice [11] (vs aCSF) is on record as “significantly increased the time spent on the light-side; also recorded: spent significantly more time on the light-side than the compound 4 treated animals”.

For the molecule `NCCCC[C@H](NC(=O)[C@H](Cc1ccccc1)NC(=O)[C@@H](N)CO)C(=O)N[C@@H](CC(N)=O)C(N)=O` [compound 4, SerPheLysAsn-NH2] (H-SFKN-NH2), the concentration for a half-maximal effect (EC50) at mNPSR [4] amounted to 100 ± 5.3 nM; on hNPSR-107I [6], 3.02 ± 0.74 nM; at hNPSR-107I [8], 117 ± 22 nM; on mNPSR [12], 911 ± 86 nM.

In the case of “SFRNGV-NH2 [compound 1, SerPheArgAsnGlyVal-NH2]”, the EC50 was 2.03 ± 0.3 nM at mNPSR [4], 1.95 ± 0.28 nM at hNPSR-107I [8], 427 nM on hNPSR-107N [9] and 13.4 ± 4.8 nM at mNPSR [12]. The “cAMP Accumulation EC50” value at hNPSR-107I [8] (hNPSR 107I cell line) is on record as “comparable potency to NPS”.

For the molecule SFK(trifluoroacetyl)N-NH2 [6. SerPheLysCOCF3Asn-NH2], the EC50 of calcium mobilization, CHO-Gα16 hNPSR-107I cells in [1] is 563 nM.

(Values after PMC5414581 (Neuropharmacology, 2017).)
